Data reported in publication PMC3830715 (Biochemistry, 2013).

Assays:
WT PDK1 PH domain [1] = target: T1, WT PDK1 PH domain (Homo sapiens, UniProt O15530); assay type: binding
T1 sequence (O15530 459-550 limits assumed): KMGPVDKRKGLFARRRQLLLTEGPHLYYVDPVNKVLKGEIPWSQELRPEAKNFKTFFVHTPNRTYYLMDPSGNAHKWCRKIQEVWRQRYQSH

WT PDK1 PH domain [2] = target: T1, WT PDK1 PH domain; assay type: binding; remark: listed apart in the source
Summary of the method: (§1)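 PH domain (1 μM, from Sf9 cells) was rapidly mixed by stopped flow with plasma membrane-like SUVs (600 μM total lipid, 6 μM accessible PIP₃). Final concentrations were 0.5 μM protein and 3 μM PIP₃, at 25 °C in HEPES pH 7.4 buffer with 10 mM DTT. Trp-to-dansyl-PE FRET was monitored, and a single-exponential fit gave k_on(app). k_off was estimated from the measured K_D and k_on.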

T513E PDK1 PH domain [3] = target: T2, T513E PDK1 PH domain (Homo sapiens, UniProt O15530, T513E); assay type: binding
T2 sequence (O15530 459-550 T513E limits assumed): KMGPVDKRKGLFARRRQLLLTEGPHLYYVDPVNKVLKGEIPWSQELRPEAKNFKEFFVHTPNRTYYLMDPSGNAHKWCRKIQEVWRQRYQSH
Summary of the method: as §1

[4] = system: WT and T513E PDK1 PH domains; assay type: binding, human; conditions: PC/PS/PIP3 74/24/2 supported bilayer (dioleoyl PIP3), SE n = 3
WT PDK1 PH domain [5] = target: T1, WT PDK1 PH domain; assay type: binding; conditions: read-out: KD(IP6); free WT PH domain in solution, 25 °C, physiological buffer
Summary of the method: (§2)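 Free PH domain, purified from Sf9 cells, was titrated with IP₆ in solution at 25 °C. The buffer was HEPES pH 7.4 with 140 mM KCl, 15 mM NaCl, 0.5 mM MgCl₂ and 10 mM DTT. Intrinsic Trp fluorescence was read at ex 284 nm / em 335 nm, slits 1/8 nm. K_DI came from a nonlinear least squares fit assuming homogeneous binding sites.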

T513E PDK1 PH domain [6] = target: T2, T513E PDK1 PH domain; assay type: binding; conditions: read-out: KD(IP6); free T513E PH domain in solution, 25 °C, physiological buffer
Summary of the method: as §2

[7] = target: the molecule itself; assay: single molecule TIRFM brightness analysis

Question: With `O=P(O)(O)OC1[C@H](O)[C@H](OP(=O)(O)O)C(OP(=O)(O)O)[C@H](OP(=O)(O)O)[C@H]1O` (some centres unmarked) [IP4, inositol 1,3,4,5-tetrakis(phosphate)] as the molecule, how does the “higher affinity for IP4 than for IP6” value (WT PDK1 PH domain [1]; WT PH domain) read?
Answer: 80 fold

Question: How did the “greater PIP3 membrane affinity of dimeric WT relative to monomeric T513E” value (WT PDK1 PH domain [1]; plasma membrane-like bilayers) turn out when `CCCCCCCCCCCCCCCC(=O)OC[C@H](COP(=O)(O)OC1[C@H](O)[C@H](OP(=O)(O)O)C(OP(=O)(O)O)[C@H](OP(=O)(O)O)[C@H]1O)OC(=O)CCCCCCCCCCCCCCC` (some centres unmarked) [PIP3, 1,2-dipalmitoylphosphatidylinositol 3,4,5-trisphosphate] was run?
Answer: 35 fold

Question: What about the “kon (app)” value (WT PDK1 PH domain [2]; WT PH domain 0.5 μM, 3 μM accessible PIP3, 25 °C) of the same molecule?
Answer: 1.6e+06 ± 100000 M⁻¹ s⁻¹

Question: And the “koff (calc)” value (WT PDK1 PH domain [2]; WT PH domain, estimated from measured KD and kon)?
Answer: 0.3 ± 0.2 ms ^−1

Question: What about the “kon (app)” value (T513E PDK1 PH domain [3]; T513E PH domain 0.5 μM, 3 μM accessible PIP3, 25 °C) of the same molecule?
Answer: 2.5e+06 ± 100000 M⁻¹ s⁻¹

Question: What about the “koff (calc)” value (T513E PDK1 PH domain [3]; T513E PH domain, estimated from measured KD and kon) of the same molecule?
Answer: 18 ± 5 ms ^−1

Question: And the “higher concentration of T513E PH domain needed relative to WT for same density of membrane-associated single particles (lower affinity for target PIP3 bilayer)” value [4]?
Answer: 9.7 ± 1.9 fold

Question: What does the source list for `O=P(O)(O)OC1C(OP(=O)(O)O)C(OP(=O)(O)O)C(OP(=O)(O)O)C(OP(=O)(O)O)C1OP(=O)(O)O` (centres unmarked) [IP6, Inositol 1,2,3,4,5,6-hexakisphosphate]?
Answer: Kd (WT PDK1 PH domain [5]): 9 ± 3 µM; Kd (T513E PDK1 PH domain [6]): 30 ± 11 µM; membrane-bound protein displaced (WT PDK1 PH domain [1]; 1 mM IP6, WT PH domain on PIP3 target membranes): less than 5%

B1: human WT PDK1 PH domain, AF555-labeled (domain or fragment, UniProt O15530 409-556, looked up)
chain: GSNIEQYIHDLDSNSFELDLQFSEDEKRLLLEKQAGGNPWHQFVENNLILKMGPVDKRKGLFARRRQLLLTEGPHLYYVDPVNKVLKGEIPWSQELRPEAKNFKTFFVHTPNRTYYLMDPSGNAHKWCRKIQEVWRQRYQSHPDAAVQ
modifications: Alexa Fluor 555 on the N-terminal Sfp labeling tag (enzymatic labeling, up to ~50% labeling efficiency)
Question: With B1 as the molecule, how does the “stoichiometry N” value [7] read?
Answer: 2
